From ChEMBL document CHEMBL1123691, “Multisubstrate inhibitors of dopamine beta-hydroxylase. 2. Structure-activity relationships at the phenethylamine binding site” (J Med Chem, 1987)
pIC50: −log10 of the molar value. Blank lines part the entries; values can stand above or below the compound they belong to.

Tests used:
[1] = target: T1, Dopamine beta-hydroxylase (Bos taurus, UniProt P15101); assay: Inhibitory Concentration against bovine Dopamine beta hydroxylase (DBH); Range is between (56-72).
T1 sequence (P15101 whole entry): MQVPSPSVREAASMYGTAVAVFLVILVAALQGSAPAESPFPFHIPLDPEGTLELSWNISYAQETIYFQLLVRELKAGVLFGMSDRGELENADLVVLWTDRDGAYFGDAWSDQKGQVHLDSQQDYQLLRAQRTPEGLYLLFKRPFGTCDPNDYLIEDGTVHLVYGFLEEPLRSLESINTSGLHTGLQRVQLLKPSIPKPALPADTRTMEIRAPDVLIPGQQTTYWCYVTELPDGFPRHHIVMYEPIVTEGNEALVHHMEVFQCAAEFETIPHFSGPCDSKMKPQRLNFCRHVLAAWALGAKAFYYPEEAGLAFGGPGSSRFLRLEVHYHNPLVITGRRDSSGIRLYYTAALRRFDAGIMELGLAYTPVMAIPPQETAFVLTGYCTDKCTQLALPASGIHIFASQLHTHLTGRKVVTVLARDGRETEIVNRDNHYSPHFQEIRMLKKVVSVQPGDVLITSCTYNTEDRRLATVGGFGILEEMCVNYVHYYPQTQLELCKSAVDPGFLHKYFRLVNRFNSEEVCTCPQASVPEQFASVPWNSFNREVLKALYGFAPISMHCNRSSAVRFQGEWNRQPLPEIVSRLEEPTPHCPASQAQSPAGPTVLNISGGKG

[2] = target: T2, Dopamine beta-hydroxylase (Bos taurus) (UniProt P15101); assay: Inhibitor dissociation constant vs. tyramine substrate against Dopamine beta hydroxylase at pH 6.0
T2 sequence (whole entry): T1 sequence (P15101 whole entry)
How it was run: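 Purified homogeneous DBH, specific activity 25-42 units/mg, assayed at pH 6.0 with tyramine as the varied substrate. Kis taken as slope inhibition constant from Cleland COMP/NONCOMP fits; mean ± SEM.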

[3] = target: T2, Dopamine beta-hydroxylase (Bos taurus); assay: Percent inhibition against bovine Dopamine beta hydroxylase (DBH) at 10E-4 M
How it was run: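 DBH activity measured in the presence of 10^-4 M compound; result expressed as percent inhibition.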

[4] = target: T1, Dopamine beta-hydroxylase
[5] = target: T1, Dopamine beta-hydroxylase; remark: listed apart in the source
Rattus norvegicus [6] = assay: Change in DA/NE (Dopamine/Norepinephrine) ratio after oral dosing (50 mg/kg); assay type: functional
How it was run: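 Adult male Okamoto-Aoki SHR given vehicle (5% PEG 400, 1% methocel) or suspended drug orally, two doses 18 h apart. Mesenteric arteries taken 2 h after second dose and homogenized in 0.4 M HClO4 with Na2S2O5 and EDTA at 0 °C. Supernatant incubated 60 min at 37 °C with rat liver COMT and [methyl-3H]-S-adenosylmethionine, pH 9.6 Tris; DA and NE measured.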

[7] = Partition coefficient (logP); assay type: physicochemical; details: octanol/water
How it was run: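 Octanol/pH 7.4 phosphate buffer partitioning at four concentrations, with UV assay of each phase. D taken at infinite dilution by linear regression. pKa by titration in 2:1 MeOH-H2O.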

[8] = target: T1, Dopamine beta-hydroxylase; assay: Inhibitory Concentration against bovine Dopamine beta hydroxylase (DBH); Range is between (21-37).
[9] = target: T1, Dopamine beta-hydroxylase; assay: Inhibitory Concentration against bovine Dopamine beta hydroxylase (DBH); Range is between (23-41).
Rattus norvegicus [10] = assay: Mean arterial blood pressure at 4 hr post drug at po dose of 50 mg/kg for the indicated number of SHR (spontaneous hypertensive rats) relative to blood pressure before dosing (expt. no. 12); assay type: functional
How it was run: (§1)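 Male Okamoto-Aoki SHR, 16–18 weeks, 275-310 g. Femoral artery cannulated under methohexital (10 mg/kg iv), with 2 h recovery, unrestrained. Drug given ip in 20% DMF or po as suspension in 5% PEG 400/1% methocel. BP recorded every 0.5 h for 5–6 h. Mean arterial BP change at 4 h versus predose; mean ± SEM, n rats; vehicle controls run in parallel.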

Rattus norvegicus [11] = assay: Mean arterial blood pressure at 4 hr post drug at ip dose of 50 mg/kg for the indicated number of SHR (spontaneous hypertensive rats) relative to blood pressure before dosing; assay type: functional; details: route intraperitoneal; how it was run: as §1
[12] = target: T2, Dopamine beta-hydroxylase (Bos taurus); assay: Inhibitor dissociation constant vs. tyramine substrate against Dopamine beta hydroxylase at pH 4.5.
How it was run: (§2)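 Homogeneous purified DBH with specific activity 25-42 units/mg, with tyramine as the varied substrate. The pH 4.5 condition is predominantly ordered: phenethylamine binds before oxygen. The pH 6.6 condition is random. Kis is from standard competitive/noncompetitive kinetic fits, reported as mean ± SEM.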

Rattus norvegicus [13] = assay: Mean arterial blood pressure at 4 hr post drug at po dose of 50 mg/kg for the indicated number of SHR (spontaneous hypertensive rats) relative to blood pressure before dosing (expt. no. 13); assay type: functional; details: dose 100 mg/kg, in the assay text read “100 mg/kg” for “50 mg/kg”; how it was run: as §1
[14] = target: T1, Dopamine beta-hydroxylase; assay: […] against bovine Dopamine beta hydroxylase […]; Range is between (4.2-5.3).
[15] = target: T1, Dopamine beta-hydroxylase; assay: Inhibitory Concentration against bovine Dopamine beta hydroxylase (DBH); Range is between (36-102)
[16] = target: T1, Dopamine beta-hydroxylase; remark: listed apart in the source
[17] = target: T1, Dopamine beta-hydroxylase; assay: Inhibitory Concentration against bovine Dopamine beta hydroxylase (DBH); Range is between (0.060-0.0877).
[18] = target: T2, Dopamine beta-hydroxylase (Bos taurus); assay: Inhibitor dissociation constant vs. tyramine substrate against Dopamine beta hydroxylase at pH 6.6; how it was run: as §2
[19] = target: T1, Dopamine beta-hydroxylase; assay: Inhibitory Concentration against bovine Dopamine beta hydroxylase (DBH); Range is between (10-14).
[20] = target: T1, Dopamine beta-hydroxylase; remark: listed apart in the source
[21] = target: T1, Dopamine beta-hydroxylase; remark: listed apart in the source
[22] = target: T1, Dopamine beta-hydroxylase; remark: listed apart in the source
[23] = target: T1, Dopamine beta-hydroxylase; remark: listed apart in the source
[24] = target: T1, Dopamine beta-hydroxylase; assay: Inhibitory Concentration against bovine Dopamine beta hydroxylase (DBH); Range is between (1.7-2.4)
[25] = target: T1, Dopamine beta-hydroxylase; remark: listed apart in the source
[26] = target: T1, Dopamine beta-hydroxylase; remark: listed apart in the source
[27] = target: T1, Dopamine beta-hydroxylase; assay: Inhibitory Concentration against bovine Dopamine beta hydroxylase (DBH); Range is between (4.9-6.5)
[28] = target: T1, Dopamine beta-hydroxylase; remark: listed apart in the source
[29] = target: T1, Dopamine beta-hydroxylase; remark: listed apart in the source
[30] = target: T1, Dopamine beta-hydroxylase; remark: listed apart in the source
[31] = target: T1, Dopamine beta-hydroxylase; remark: listed apart in the source
[32] = target: T1, Dopamine beta-hydroxylase; remark: listed apart in the source
[33] = target: T1, Dopamine beta-hydroxylase; remark: listed apart in the source
Rattus norvegicus [34] = assay: Mean arterial blood pressure at 4 hr post drug at ip dose of 100 mg/kg for the indicated number of SHR (spontaneous hypertensive rats) relative to blood pressure before dosing; assay type: functional; details: route intraperitoneal; how it was run: as §1
[35] = target: T1, Dopamine beta-hydroxylase; remark: listed apart in the source
[36] = target: T1, Dopamine beta-hydroxylase; remark: listed apart in the source
[37] = target: T1, Dopamine beta-hydroxylase; remark: listed apart in the source
[38] = target: T1, Dopamine beta-hydroxylase; remark: listed apart in the source
[39] = target: T1, Dopamine beta-hydroxylase; assay: […] against bovine Dopamine beta hydroxylase […]; Range is between (1.8-2.6).
[40] = target: T1, Dopamine beta-hydroxylase; assay: Inhibitory Concentration against bovine Dopamine beta hydroxylase (DBH); Range is between (7-38).

Compound: FC(F)(F)c1ccc(Cn2cc[nH]c2=S)cc1
Kis [2]: 9.04 µM
inhibition [3]: 25%

Compound: COc1cccc(Cn2cc[nH]c2=S)c1
pIC50 [4]: 3.80

Compound: Cc1ccc(Cn2cc[nH]c2=S)cc1
Kis [2]: 9.77 µM
inhibition [3]: 34%

Compound: COc1ccccc1Cn1cc[nH]c1=S
inhibition [3]: 68%

Compound: COc1ccc(Cn2ccnc2S)cc1S(N)(=O)=O
inhibition [3]: 7%

Compound: O=C(O)c1ccc(Cn2ccnc2S)cc1
inhibition [3]: 1%

Compound: COc1cc(Cl)c(Cn2cc[nH]c2=S)c(Cl)c1
inhibition [3]: 32%

Compound: O=[N+]([O-])c1ccc(Cn2cc[nH]c2=S)cc1
pIC50 [16]: 4.28

Compound: S=c1[nH]ccn1Cc1ccc(Br)cc1
Kis [2]: 3.42 µM
inhibition [3]: 43%

Compound: OCc1ccc(Cn2ccnc2S)cc1
inhibition [3]: 6%

Compound: S=c1[nH]ccn1Cc1cccc(Cl)c1Cl
pIC50 [22]: 4.28

Compound: Oc1ccccc1Cn1cc[nH]c1=S
pIC50 [23]: 3.24

Compound: S=c1[nH]ccn1Cc1ccccc1Cl
inhibition [3]: 14%

Compound: COc1ccc(Cn2cc[nH]c2=S)cc1OC
inhibition [3]: 15%

Compound: COc1ccc(Cn2cc[nH]c2=S)cc1C(F)(F)F
inhibition [3]: 29%

Compound: S=c1[nH]ccn1Cc1ccccc1
Kis [2]: 0.83 µM

Compound: Cc1ccccc1Cn1cc[nH]c1=S
inhibition [3]: 15%

Compound: COc1ccc(Cn2cc[nH]c2=S)cc1[N+](=O)[O-]
pIC50 [35]: 3.44

Compound: COc1cccc(OC)c1Cn1cc[nH]c1=S
inhibition [3]: 10%

Compound: S=c1[nH]ccn1Cc1c(Cl)cccc1Cl
inhibition [3]: 7%

Compound: S=c1[nH]ccn1CCCc1cc(Cl)cc(Cl)c1
pIC50 [39]: 5.68

Compound: Cc1cccc(C)c1Cn1cc[nH]c1=S
inhibition [3]: 5%

Now from value to compound, other results behind:

pIC50 [1]: 4.21
Compound: Oc1c(F)c(F)c(Cn2cc[nH]c2=S)c(F)c1F

pIC50 [5]: 5.62
logP [7]: 1.78
Compound: S=c1[nH]ccn1Cc1cc(Cl)cc(Cl)c1
Increase (Rattus norvegicus [6]): 197%

pIC50 [8]: 4.55
Compound: S=c1[nH]ccn1Cc1ccc(Cl)c(Cl)c1

inhibition [3]: 67%
Compound: COc1ccc(Cn2cc[nH]c2=S)cc1F

pIC50 [9]: 4.51
Compound: O=[N+]([O-])c1cc(Cn2cc[nH]c2=S)ccc1O

Kis [12]: 0.041 µM
logP [7]: 1.98
Compound: Fc1cc(F)cc(Cn2cc[nH]c2=S)c1
Decrease (Rattus norvegicus [10]): 22 mmHg
Decrease (Rattus norvegicus [11]): 50 mmHg
Decrease (Rattus norvegicus [13]): 28 mmHg
Increase (Rattus norvegicus [6]): 407%

pIC50 [14]: 5.33
Compound: Fc1cc(F)cc(CCCn2cc[nH]c2=S)c1

pIC50 [15]: 4.12
Compound: Oc1cc(Cl)c(Cn2cc[nH]c2=S)c(Cl)c1

pIC50 [17]: 7.13
Kis [18]: 0.039 µM
Kis [12]: 0.0057 µM
logP [7]: 1.08
Compound: Oc1c(F)cc(Cn2cc[nH]c2=S)cc1F
Decrease (Rattus norvegicus [11]): 36 mmHg
Increase (Rattus norvegicus [6]): 165%

pIC50 [19]: 4.92
Compound: S=c1[nH]ccn1Cc1cccc(Cl)c1

pIC50 [20]: 4.33
Compound: COc1c(Cl)cc(Cn2cc[nH]c2=S)cc1Cl

pIC50 [21]: 4.02
Compound: S=c1[nH]ccn1Cc1ccc(Cl)cc1

pIC50 [24]: 5.70
Compound: Oc1ccc(Cn2cc[nH]c2=S)cc1Cl

pIC50 [25]: 4.33
Compound: Fc1ccc(Cn2cc[nH]c2=S)cc1

logP [7]: 1.02
Compound: Oc1ccc(Cn2cc[nH]c2=S)cc1
Decrease (Rattus norvegicus [11]): 22 mmHg
Increase (Rattus norvegicus [6]): 92%

pIC50 [26]: 5.66
Compound: Oc1ccc(Cn2cc[nH]c2=S)cc1O

Kis [12]: 0.108 µM
pIC50 [27]: 5.25
logP [7]: 1.7
Compound: Fc1cccc(Cn2cc[nH]c2=S)c1
Increase (Rattus norvegicus [6]): 364%

inhibition [3]: 72%
Compound: COc1ccc(Cn2cc[nH]c2=S)cc1C

pIC50 [28]: 4.01
Compound: S=c1[nH]ccn1Cc1cc(Cl)ccc1Cl

pIC50 [29]: 4.31
Compound: Cc1cc(Cn2cc[nH]c2=S)ccc1O

pIC50 [30]: 4.92
Compound: Oc1ccc(Cn2cc[nH]c2=S)cc1Br

pIC50 [31]: 4.44
Compound: COc1c(F)cc(Cn2cc[nH]c2=S)cc1F

pIC50 [32]: 3.92
Compound: Oc1ccc(Cn2cc[nH]c2=S)cc1C(F)(F)F

pIC50 [33]: 6.17
Compound: Oc1c(Cl)cc(Cn2cc[nH]c2=S)cc1Cl
Decrease (Rattus norvegicus [34]): 28 mmHg
Increase (Rattus norvegicus [6]): 12%

pIC50 [36]: 3.83
Compound: Oc1cccc(Cn2cc[nH]c2=S)c1

pIC50 [37]: 5.82
logP [7]: 1.12
Compound: Oc1ccc(Cn2cc[nH]c2=S)cc1F
Decrease (Rattus norvegicus [34]): 32 mmHg
Increase (Rattus norvegicus [6]): 78%

pIC50 [38]: 3.99
Compound: S=c1[nH]ccn1Cc1c(Cl)cc(Cl)cc1Cl

inhibition [3]: 60%
Compound: COc1ccc(Cn2cc[nH]c2=S)cc1Br

pIC50 [40]: 4.77
Compound: S=c1[nH]ccn1Cc1ccc(Cl)cc1Cl
